Reference: ChEMBL document CHEMBL4321868, “Scaffold Simplification Strategy Leads to a Novel Generation of Dual Human Immunodeficiency Virus and Enterovirus-A71 Entry Inhibitors” (J Med Chem, 2020)
Calls of active or inactive are those of the source. No cut-off for these calls is given here.

Tests used:
[1] = molecular target: Envelope glycoprotein gp160 (Human immunodeficiency virus 1) (UniProt Q6QLK5); test: Binding affinity to recombinant HIV1 3B gp120 by SPR analysis
[2] = Selectivity index, ratio of CC50 for human MT4 cells to EC50 for HIV1 NL4.3 infected in human MT4 cells; type: toxicity, cell-based; details: read-out: Ratio CC50/EC50
Procedure, shortened: (§1)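 MT-4 cells (RPMI-1640, 10% FCS, 1% L-glutamine) pre-incubated 30 min at 37 °C with compound, then infected with HIV-1 NL4.3 or HIV-2 ROD according to stock TCID50. After 5 days, CPE scored microscopically and viability read by MTS/PES at A490 to derive EC50; cytotoxicity measured by MTS/PES at 5 days in the same cells. SI = CC50/EC50. Mean ± S.D. of at least 3 experiments.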

[3] = Selectivity index, ratio of CC50 for human MT4 cells to EC50 for HIV-1 NL4.3 infected in human MT4 cells
Enterovirus A71 [4] = test: Antiviral activity against Enterovirus A 71 BrCr infected in human RD cells assessed as reduction in viral RNA level at 20 uM preincubated for 1 hr followed by viral infection and measured 8 hrs post-infection by RT-qPCR analysis relative to control; type: functional, strain BRCR; parameters: scale not given: the % may be the effect or the level left
Procedure, shortened: (§2)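 RD cells grown to confluence; compound at 20 μM in 2% FBS medium added 1 h before or 1, 2, 4 h after EV-A71 BrCr infection (MOI 1). Pirodavir 20 μM as entry-inhibitor reference; infected untreated cells as controls. At 8 h post-infection, intracellular RNA isolated and viral RNA quantified by RT-qPCR.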

Enterovirus A71 [5] = test: Antiviral activity against Enterovirus A71 genotype B5 TW/70902/08 infected in human RD cells assessed as reduction in virus-induced cytopathic effect preincubated for 1 day followed by viral infection and measured after 3 days by MTS/PMS method; type: functional, organism-based; details: Enterovirus A, genotype B5 TW/70902/08, RD
Procedure, shortened: (§3)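 RD cells seeded in 96-well plates; next day serial compound dilutions plus virus at low MOI added. Incubation at 37 °C, 5% CO₂ until full CPE in untreated infected controls (3 days). CC50 from uninfected treated cells in the same setup; SI = CC50/EC50.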

Enterovirus A71 [6] = test: Antiviral activity against Enterovirus A71 genotype C4 TW/1956/05 infected in human RD cells assessed as reduction in virus-induced cytopathic effect preincubated for 1 day followed by viral infection and measured after 3 days by MTS/PMS method; type: functional, organism-based; details: Enterovirus A, genotype C4 TW/1956/05, RD; procedure, shortened: as §3
[7] = molecular target: Envelope glycoprotein gp160 (Human immunodeficiency virus 1, UniProt Q6QLK5); test: (§4) Inhibition of biotinylated-heparin binding to recombinant HIV1 3B gp120 by SPR analysis
Chain of Envelope glycoprotein gp160 (Q6QLK5 whole entry): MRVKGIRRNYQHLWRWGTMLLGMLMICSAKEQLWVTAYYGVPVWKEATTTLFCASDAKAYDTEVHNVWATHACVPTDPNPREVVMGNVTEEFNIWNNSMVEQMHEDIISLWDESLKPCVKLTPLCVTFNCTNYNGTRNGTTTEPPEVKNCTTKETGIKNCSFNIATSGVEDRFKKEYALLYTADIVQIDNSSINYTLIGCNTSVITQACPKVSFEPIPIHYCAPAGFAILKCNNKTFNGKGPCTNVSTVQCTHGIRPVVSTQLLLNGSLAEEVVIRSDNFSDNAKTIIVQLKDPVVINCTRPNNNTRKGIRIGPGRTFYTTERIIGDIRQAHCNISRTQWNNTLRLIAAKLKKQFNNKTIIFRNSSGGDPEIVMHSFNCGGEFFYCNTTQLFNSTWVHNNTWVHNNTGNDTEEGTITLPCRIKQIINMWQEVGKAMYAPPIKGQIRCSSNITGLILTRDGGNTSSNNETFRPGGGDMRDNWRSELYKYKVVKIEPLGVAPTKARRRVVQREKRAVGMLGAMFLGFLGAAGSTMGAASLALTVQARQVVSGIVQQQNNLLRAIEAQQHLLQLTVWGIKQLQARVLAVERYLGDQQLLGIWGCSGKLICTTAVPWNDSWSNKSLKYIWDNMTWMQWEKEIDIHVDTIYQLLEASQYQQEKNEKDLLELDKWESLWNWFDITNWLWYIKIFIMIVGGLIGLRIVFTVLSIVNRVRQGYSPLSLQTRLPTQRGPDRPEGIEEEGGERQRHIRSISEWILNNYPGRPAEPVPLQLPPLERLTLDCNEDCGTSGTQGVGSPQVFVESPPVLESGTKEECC
Procedure, shortened: (§5)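 SPR at 25 °C in PBS with 5% DMSO, 0.005% Tween20, pH 7.4. Minimally biotinylated heparin captured (880 RU) on streptavidin chip. Recombinant HIV-1 IIIB gp120 (10 nM) alone or premixed with a compound concentration range injected 2 min at 10 μl/min; regenerated with 1 M NaCl/10 mM NaOH. Double-referenced; RU converted to % inhibition vs gp120 alone; nonlinear fit, three experiments.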

[8] = molecular target: Envelope glycoprotein gp160 (Human immunodeficiency virus 1) (UniProt Q6QLK5); test: as §4; procedure, shortened: as §5
Enterovirus A71 [9] = test: Antiviral activity against Enterovirus A71 genotype C2 H08300 461812 infected in human RD cells assessed as reduction in virus-induced cytopathic effect preincubated for 1 day followed by viral infection and measured after 3 days by MTS/PMS method; type: functional, organism-based; details: Enterovirus A, genotype C2 H08300 461812, RD; procedure, shortened: as §3
Enterovirus A71 [10] = test: Antiviral activity against Enterovirus A 71 BrCr infected in human RD cells assessed as reduction in viral RNA level at 20 uM treated 1 to 4 hrs post-infection and measured 8 hrs post-infection by RT-qPCR analysis; type: functional, strain BRCR; parameters: scale not given: the % may be the effect or the level left; procedure, shortened: as §2
[11] = Selectivity ratio of EC50 for Enterovirus A 71 BrCr infected in human RD cells to EC50 for Enterovirus A 71 genotype C4 TW/1956/05 infected in human RD cells; type: functional
Enterovirus A71 [12] = test: Antiviral activity against Enterovirus A 71 BrCr harboring VP1 S184T/P246S mutant infected in human RD cells assessed as reduction in virus-induced cytopathic effect preincubated for 1 day followed by viral infection and measured after 3 days by MTS/PMS method; type: functional, organism-based, strain BRCR
[13] = test system: Human immunodeficiency virus 1; test: Antiviral activity against HIV1 3B infected in human MT4 cells assessed as reduction in p24 production at 20 uM administered at onset of infection measured 8 hrs post-infection by ELISA; type: functional, organism-based
RD [14] = test: Cytotoxicity against human RD cells assessed as induction of cell morphological changes; type: cell-based
HeLa = test: Binding affinity to capsid protein VP1 five fold axis in Enterovirus A71 genotype B2 11316 infected in human HeLa cells at 20 uM measured after 1 hr by cryo-electron microscopic analysis; type: cell-based
[15] = test system: Human immunodeficiency virus 1; test: Antiviral activity against HIV1 NL4.3 infected in human MT4 cells assessed as reduction in virus-induced cytopathic effect preincubated for 30 mins followed by viral infection and measured after 5 days by MTS assay; type: functional, organism-based; details: Human immunodeficiency virus 1, NL4.3, MT4
Enterovirus A71 [16] = test: Antiviral activity against Enterovirus A 71 BrCr harboring VP1 P246S mutant infected in human RD cells assessed as reduction in virus-induced cytopathic effect preincubated for 1 day followed by viral infection and measured after 3 days by MTS/PMS method; type: functional, organism-based, strain BRCR
[17] = Selectivity ratio of EC50 for Enterovirus A 71 BrCr infected in human RD cells to EC50 for Enterovirus A 71 genotype B2 11316 infected in human RD cells; type: functional
Enterovirus A71 [18] = test: Antiviral activity against Enterovirus A 71 BrCr harboring VP1 S184T mutant infected in human RD cells assessed as reduction in virus-induced cytopathic effect preincubated for 1 day followed by viral infection and measured after 3 days by MTS/PMS method; type: functional, organism-based, strain BRCR
[19] = test system: Human immunodeficiency virus 2; test: Antiviral activity against HIV-2 ROD infected in human MT4 cells assessed as reduction in virus-induced cytopathic effect preincubated for 30 mins followed by viral infection and measured after 5 days by MTS assay; details: Human immunodeficiency virus 2, ISOLATE ROD
[20] = Selectivity index, ratio of CC50 for human RD cells to EC50 for Enterovirus A71 BrCr infected in human RD cells; type: toxicity, cell-based; details: read-out: Ratio CC50/EC50; procedure, shortened: as §3
RD [21] = test: Cytotoxicity against human RD cells assessed as adverse effect on cell; type: cell-based
Enterovirus A71 [22] = test: Antiviral activity against Enterovirus A 71 BrCr infected in human RD cells assessed as reduction in viral RNA level at 20 uM administered at onset of infection measured 8 hrs post-infection by RT-qPCR analysis relative to control; type: functional, strain BRCR; parameters: scale not given: the % may be the effect or the level left
Enterovirus A71 [23] = test: Antiviral activity against Enterovirus A 71 BrCr infected in human RD cells assessed as reduction in virus-induced cytopathic effect preincubated for 1 day followed by viral infection and measured after 3 days by MTS/PMS method; type: functional, organism-based; details: strain BRCR
Procedure, shortened: as §3, with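 “days). Viability read by MTS/PMS; EC50 as 50% inhibition of virus-induced death from dose-response curves.” for “days).”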

Enterovirus A71 [24] = test: Antiviral activity against Enterovirus A71 genotype B2 11316 infected in human RD cells assessed as reduction in virus-induced cytopathic effect preincubated for 1 day followed by viral infection and measured after 3 days by MTS/PMS method; type: functional, organism-based; details: Enterovirus A, genotype B2 11316, RD; procedure, shortened: as §3
[25] = test system: Human immunodeficiency virus 1; test: Antiviral activity against HIV1 3B infected in human MT4 cells assessed as reduction in p24 production at 20 uM incubated for 1 hr prior to viral infection followed by compound washout and measured 8 hrs post-infection by ELISA; type: functional, organism-based
[26] = Cytotoxicity against human MT4 cells assessed as reduction in cell viability measured after 5 days by MTS/PES assay; type: cell-based; procedure, shortened: as §1
[27] = molecular target: Human immunodeficiency virus type 1 reverse transcriptase (Human immunodeficiency virus 1) (UniProt Q72547); details: 3B, MT4, 12 uM
Enterovirus A71 [28] = test: Antiviral activity against Enterovirus A 71 BrCr infected in human RD cells assessed as reduction in virus-induced cell death preincubated for 1 day followed by viral infection and measured after 3 days by microscopic analysis; type: functional, strain BRCR; parameters: scale not given: the % may be the effect or the level left
Procedure, shortened: (§6)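 RD cells were seeded in 96-well plates and infected the next day at low MOI, with serial compound dilutions added at the same time. Plates were incubated at 37 °C, 5% CO2 for 3 days, until untreated infected controls died. Cell death was quantified by MTS/PMS and EC50 calculated from dose-response curves. Values come from more than 2 dose-response curves across more than 1 experiment, with microscopic quality control.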

Enterovirus A71 [29] = test: Antiviral activity against Enterovirus A71 genotype B2 11316 infected in human RD cells assessed as reduction in virus-induced cell death preincubated for 1 day followed by viral infection and measured after 3 days by microscopic analysis; type: functional; parameters: scale not given: the % may be the effect or the level left; procedure, shortened: as §6
Enterovirus A71 [30] = test: Antiviral activity against Enterovirus A71 genotype C2 H08300 461812 infected in human RD cells assessed as reduction in virus-induced cell death preincubated for 1 day followed by viral infection and measured after 3 days by microscopic analysis; type: functional; parameters: scale not given: the % may be the effect or the level left; procedure, shortened: as §6
Enterovirus A71 [31] = test: Antiviral activity against Enterovirus A71 genotype C4 TW/1956/05 infected in human RD cells assessed as reduction in virus-induced cell death preincubated for 1 day followed by viral infection and measured after 3 days by microscopic analysis; type: functional; parameters: scale not given: the % may be the effect or the level left; procedure, shortened: as §6
Enterovirus A71 [32] = test: Antiviral activity against Enterovirus A71 genotype B5 TW/70902/08 infected in human RD cells assessed as reduction in virus-induced cell death preincubated for 1 day followed by viral infection and measured after 3 days by […]; type: functional; parameters: scale not given: the % may be the effect or the level left; procedure, shortened: as §6

Chain of Envelope glycoprotein gp160 (Human immunodeficiency virus 1) (Q6QLK5 1-814): as the sequence (Q6QLK5 whole entry) above

| SMILES | selectivity ratio [2] | selectivity ratio [3] | Activity (Enterovirus A71 [4]) [%] | EC50 (Enterovirus A71 [5]) [nM] | EC50 (Enterovirus A71 [6]) [nM] | EC50 (Enterovirus A71 [9]) [nM] | Ratio EC50 [11] | Activity (RD [14]) | EC50 [15] [nM] | Ratio EC50 [17] | EC50 [19] [nM] | selectivity ratio [20] | Activity (RD [21]) | Activity (Enterovirus A71 [22]) [%] | EC50 (Enterovirus A71 [23]) [nM] | EC90 (Enterovirus A71 [23]) [nM] | EC50 (Enterovirus A71 [24]) [nM] | CC50 at 120 h [26] [nM] | other results |
| --- | --- | --- | --- | --- | --- | --- | --- | --- | --- | --- | --- | --- | --- | --- | --- | --- | --- | --- | --- |
| O=C(CCC(CCC(=O)NC(Cc1c(-c2cc(C(=O)O)cc(C(=O)O)c2)[nH]c2ccccc12)C(=O)O)(CCC(=O)NC(Cc1c(-c2cc(C(=O)O)cc(C(=O)O)c2)[nH]c2ccccc12)C(=O)O)[N+](=O)[O-])NC(Cc1c(-c2cc(C(=O)O)cc(C(=O)O)c2)[nH]c2ccccc12)C(=O)O (stereo not given) | > 370 | > 370 | 100 | 81 | 38 | 57 | 9 | Non-Toxic | 270 | 2 | 630 | > 203 | Non-Toxic | 100 | 350 | 550 | 179 | > 100000 | Activity [1]: Dose-dependent effect; IC50 [7]: 982 nM; inhibition [8]: Dose-dependent effect; Activity (Enterovirus A71 [10]): 0%; EC50 (Enterovirus A71 [12]): 2180 nM; Activity [13]: Active; Activity (HeLa): Active; EC50 (Enterovirus A71 [16]): 1960 nM; EC50 (Enterovirus A71 [18]): 2350 nM; Activity [25]: Active |
| CCOC(=O)c1ccc(OCCC2CCN(c3ccc(C)nn3)CC2)cc1 [PIRODAVIR] | – | – | 100 | – | – | – | – | – | – | – | – | > 333 | – | 100 | 300 | 600 | – | – | – |
| Cc1cn([C@H]2C[C@H](N=[N+]=[N-])[C@@H](CO)O2)c(=O)[nH]c1=O | – | – | – | – | – | – | – | – | – | – | – | – | – | – | – | – | – | – | inhibition [27]: Active |
| O=C(CCOCC(COCCC(=O)NC(Cc1c(-c2cccc(C(=O)O)c2)[nH]c2ccccc12)C(=O)O)(COCCC(=O)NC(Cc1c(-c2cccc(C(=O)O)c2)[nH]c2ccccc12)C(=O)O)COCCC(=O)NC(Cc1c(-c2cccc(C(=O)O)c2)[nH]c2ccccc12)C(=O)O)NC(Cc1c(-c2cccc(C(=O)O)c2)[nH]c2ccccc12)C(=O)O (stereo not given) | > 50 | > 50 | – | 18 | 2 | 7.3 | 88 | Non-Toxic | 2000 | 4 | 760 | > 336 | Non-Toxic | – | 175 to 190 | 300 | 52 | > 100000 | Activity (Enterovirus A71 [28]): 100%; Activity (Enterovirus A71 [29]): 100%; Activity (Enterovirus A71 [30]): 100%; Activity (Enterovirus A71 [31]): 100%; Activity (Enterovirus A71 [32]): 100% |
